Source: PubChem
The list is not random: actives were taken first. Their share in the collection is about 5.2%.
M18AAP inhibitor: PfM18AAP enzyme inhibition. recombinant PfM18AAP, H-Glu-NHMec fluorogenic cleavage. inhibition, % at 7.35 µM. 1.2% of 290,000 active;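 active = inhibition above the campaign mean inhibition over all tested compounds plus 3 SD, cut at about 28% in these data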;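 also: 0% = plate median of test compound wells and 100% = 2 mM ZnCl2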
ALR inh: inhibitors of human sulfhydryl oxidase ALR; P55789; purified ALR, DTT oxidation, H2O2 HRP-luminol luminescence; inhibition, % (test concentration not listed); 3.8% of 290,000 active; AID 485317;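 active = mean replicate inhibition above about 79%, with every replicate also reaching it, limit read from the data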
Target sequence (P55789 whole entry, looked up): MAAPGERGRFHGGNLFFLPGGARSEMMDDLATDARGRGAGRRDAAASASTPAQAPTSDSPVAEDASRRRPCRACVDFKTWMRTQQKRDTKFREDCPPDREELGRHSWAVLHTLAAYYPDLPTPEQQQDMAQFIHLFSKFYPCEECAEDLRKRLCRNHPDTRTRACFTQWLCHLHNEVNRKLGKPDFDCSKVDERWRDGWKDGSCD
core dimer inh: blocks dimerization of HCV core protein; TR-FRET GST/Flag-core106 dimerization, 1536-well; inhibition, % at 5 µM; 0.33% of 300,000 active; AID 1899;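 active = inhibition above the mean of all tested compounds plus 3 SD, set per screening campaign, cut at about 45% in these data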
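Assay system: tagged HCV core106 pair (GST and Flag); medium: KF-containing HEPES buffer, pH 7.45, DTT, CHAPS, BSA; also added: Eu donor and XL665 acceptor anti-tag antibodies; dosing: 5 µM single dose; timing: compound-protein-antibody incubation 4 h at 22.5 °C; signal: TR-FRET 671 and 617 nm emission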
EBNA-1 inhibitor: blocks EBNA-1 binding to DNA; AID 1950; 0.34% of 300,000 active; EBNA-1 DNA binding, fluorescence polarization; inhibition, % at 14.8 µM; in the data active = inhibition above about 28%
HCV NS3 hel inh: inhibitors of Hepatitis C virus NS3 helicase. NS3 helicase DNA unwinding, Cy5 molecular beacon fluorescence. inhibition, % at 10.9 µM. 0.56% of 290,000 active;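 active = inhibition above the mean of all tested compounds plus 3 SD, set per campaign, cut at about 35% in these data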;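 also: 0% = DMSO wells and 100% = thioflavine S control wells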
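System: HCV NS3 helicase fragment; control set: DMSO and thioflavine S; technique: Cy5 fluorescence at 0 and 60 min, beacon hairpin quenching; reagent: beacon DNA duplex substrate plus ATP; replicates: singlicate; schedule: 1 h reaction at 25 °C, ATP-initiated; medium: MOPS buffer pH 6.5 with MgCl2, DTT, Tween20, BSA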
ZTA DNA inh: ZTA (EBV) inhibition in EBNA-1 counter-screen | P03206 | ZTA-DNA binding, fluorescence polarization | inhibition, % at 11 µM | 0.15% of 320,000 active; in the data active = inhibition above about 33%
Target sequence (P03206 whole entry, looked up): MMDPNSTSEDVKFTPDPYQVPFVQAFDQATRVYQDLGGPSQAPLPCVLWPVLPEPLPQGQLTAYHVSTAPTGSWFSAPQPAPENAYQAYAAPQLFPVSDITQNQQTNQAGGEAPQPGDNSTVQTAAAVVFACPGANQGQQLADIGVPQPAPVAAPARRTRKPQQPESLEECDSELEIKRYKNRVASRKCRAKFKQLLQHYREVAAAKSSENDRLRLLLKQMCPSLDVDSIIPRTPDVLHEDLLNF
Numbers without * were called inactive; ? = inconclusive; . = no result shown.

SMILES	M18AAP inhibitor	ALR inh	core dimer inh	EBNA-1 inhibitor	HCV NS3 hel inh	ZTA DNA inh
Cc1ccc(S(=O)(=O)Nc2c(C(=O)O)[nH]c3ccccc23)cc1C	6.1	98.1*	8.7	1.7	-1.6	-1.0
O=C(c1ccccc1)c1ccccc1C(=O)c1ccccc1	-6.9	-10.4	-0.8	-1.6	-0.2	-9.1
Cc1ccc(NC(=O)CSCC(=O)Nc2cccc3ncccc23)cc1	.	-13.3	4.7	2.3	.	-2.8
CCOc1cc(/C=N/Nc2nc(C)cc(=O)[nH]2)ccc1O	7.2	95.8*	1.4	-12.6	4.4	1.8
Cc1ccn2c(=O)nc(SCC(=O)c3ccc(Cl)cc3)nc2c1	.	92.6*	15.9	0.8	.	8.3
Cc1cccc(NC(=O)CSCC(=O)Nc2sccc2C#N)c1	.	98.4*	3.9	-12.5	.	-11.2
COc1ccc(NC(=O)c2cn(CCC#N)nc2-c2cc3ccccc3o2)cc1	7.4	2.9	-0.6	-0.7	-3.6	1.9
COc1cc(OC)c(OC)cc1CNC(=O)CCN1C(=O)c2cccc([N+](=O)[O-])c2C1=O	5.0	-13.1	11.8	-1.1	6.8	3.8
Nc1nonc1-n1nnc(C(=O)N/N=C/c2cccnc2)c1-c1ccccc1	-0.2	-40.2	7.7	-4.2	3.9	-8.3
O=C(CCn1cccn1)N1CCCC(N2CCN(c3cccc(Cl)c3)CC2)C1 (stereo not drawn)	-6.8	93.1*	.	.	1.2	.
CN(C)c1ccc(N2CC(C)(C)C2=O)cc1	8.8	99.1*	-11.8	7.6	5.9	-1.1
Cc1ccc(C)n1-c1sc2c(c1C(=O)O)CCCC2	9.1	96.1*	-3.2	-2.9	33.0	-5.5
O=C(CSCc1cccc(Br)c1)NC1CC1	1.5	98.0*	1.5	3.9	8.2	5.2
O=C(CN1CCN(S(=O)(=O)c2ccccc2)CC1)Nc1ccc(Cl)c([N+](=O)[O-])c1	.	-5.1	-1.6	1.4	.	-4.6
O=C(COc1cccc(C(F)(F)F)c1)NNC(=O)c1ccc(=O)[nH]c1	.	1.3	.	.	.	.
Cn1c(=NC(=O)CCS(=O)(=O)c2ccccc2)sc2cc(F)ccc21	.	.	0.2	-1.1	.	5.6
COc1ccc(OCCn2cc(/C=C(\C#N)C(=O)NCc3ccco3)c3ccccc32)cc1	-0.1	29.9	6.3	25.2	4.5	17.3
FC(F)(F)c1ccccc1/C=N/n1c(COc2ccccc2)n[nH]c1=S	28.5*	-6.2	-0.1	15.8	15.1	-6.0
CC(C)(C)c1ccc2c(c1)OC(C(=O)N/N=C\c1ccncc1)CO2 (stereo not drawn)	-8.9	-1.7	1.3	-16.9	-1.1	-3.0
Cc1ccccc1NC(=O)/C(=C/c1ccco1)c1ccccc1	-7.0	83.5*	5.7	6.8	1.8	0.6
CCOC(=O)C1=C(C)NC2=C(C(=O)c3ccccc32)C1c1ccc(O)cc1 (stereo not drawn)	4.3	0.0	-45.9	4.4	-1.5	-26.1
Nc1ccccc1Nc1ccccc1	14.9	?	-12.7	-4.4	-16.0	-7.8
O=C(O)CCSCC(=O)c1ccc2c(c1)OCCO2	3.6	98.2*	5.6	3.9	15.7	-4.5
O=C(/C=C\Nc1cccc(F)c1)c1ccc2c(c1)OCO2	-9.8	-7.6	-3.1	39.8*	-5.4	9.4
CCOC(=O)CSC(=S)NC(=O)c1ccc(OC)cc1	-1.2	100.1*	-7.3	-16.1	6.8	-2.2
SMILES	M18AAP inhibitor	ALR inh	core dimer inh	EBNA-1 inhibitor	HCV NS3 hel inh	ZTA DNA inh
O=C(NC(=S)NNC(=O)c1ccccc1O)c1cccnc1	4.9	54.8	-3.0	-3.5	5.2	1.4
CC1CCCC(NC(=O)COC(=O)c2n[nH]c3ccccc23)C1C (stereo not drawn)	.	0.8	.	.	.	.
O=c1[nH]ncc(N/N=C\c2ccc(O)cc2O)c1Cl	23.7	96.5*	-8.3	4.8	7.7	-10.7
COc1ccc(C(=O)COC(=O)c2sc(C)nc2C)cc1F	.	-1.5	.	.	.	.
Cc1ccc(NCc2nnc(SCC(N)=O)n2CC2CCCO2)c(C)c1 (stereo not drawn)	-1.1	88.9*	-5.5	-1.5	7.6	-3.9
COc1ccc(CCN2Cc3c(N)cccc3C2=O)cc1OC	-8.2	.	4.7	5.6	11.3	13.9
